The source of these data is ChEMBL document CHEMBL1152800, “Aza-analogue dibenzepinone scaffolds as p38 mitogen-activated protein kinase inhibitors: design, synthesis, and biological data of inhibitors with improved physicochemical properties” (J Med Chem, 2009).

A short description of series [1]: Lipophilicity, CHI in methanol by fast-gradient HPLC. It is filed as physicochemical. The essentials: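 Chromatographic hydrophobicity index measured by fast-gradient reversed-phase HPLC with methanol as organic modifier. The index is calculated from the compound's retention time. It approximates the volume percentage of methanol needed for equal distribution of the compound between mobile and stationary phases.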

The target of series [2] is Mitogen-activated protein kinase 14 (Homo sapiens, UniProt Q16539). As to the kind of experiment: Inhibition of p38alpha MAPK by cell-free enzyme immunosorbent assay.
Sequence of Mitogen-activated protein kinase 14 (Q16539 whole entry): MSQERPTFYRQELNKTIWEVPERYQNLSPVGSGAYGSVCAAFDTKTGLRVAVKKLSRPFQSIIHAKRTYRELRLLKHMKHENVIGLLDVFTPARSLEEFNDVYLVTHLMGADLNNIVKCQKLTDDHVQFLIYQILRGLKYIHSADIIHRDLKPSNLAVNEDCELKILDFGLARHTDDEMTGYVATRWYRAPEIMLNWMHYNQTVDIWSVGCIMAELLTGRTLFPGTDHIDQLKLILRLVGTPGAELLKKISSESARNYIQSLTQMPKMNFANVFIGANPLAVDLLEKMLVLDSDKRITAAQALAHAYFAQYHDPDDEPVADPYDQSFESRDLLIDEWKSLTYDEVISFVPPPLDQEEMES
A short description of series [3]: Aqueous solubility in HCl/H2O at pH 1. It is filed as physicochemical.

Molecules are shown by their SMILES. In brackets after ≈: the same amount, converted by molar mass.

Consider `O=C1c2ccc(Nc3ccc(F)cc3F)cc2OCc2ncccc21`, for which the CHI in series [1] is recorded as 83.2%. Besides, the IC50 – broadly, the concentration needed to halve the response being measured – in series [2] was 180 nM.

For the compound `Nc1ccccc1Nc1ccc2c(=O)c3cnccc3ccc2c1`, the CHI in series [1] is listed as 71.4%. Further, in series [2], the IC50 stood at 1950 nM.

Take `Nc1ccccc1Nc1ccc2c(c1)OCc1ncccc1C2=O`: the CHI in series [1] was determined as 69%. Moreover, the IC50 in series [2] was 2680 nM.

`Nc1ccccc1Nc1ccc2c(c1)OCc1ccccc1C2=O` had a CHI in series [1] of 75.2%.

Consider `O=c1c2ccccc2ccc2cc(Nc3ccc(F)cc3F)ccc12`, for which the CHI in series [1] turned out to be 88.7%. In addition, the IC50 in series [2] is 2530 nM.

For the compound `Nc1ccccc1Nc1ccc2c(=O)c3cccnc3ccc2c1`, the CHI in series [1] was determined as 73.4%. Also, in series [2], half-maximal inhibition (IC50) required 1080 nM.

Regarding `O=C1c2ccccc2CCc2cc(Nc3ccc(F)cc3F)ccc21`, in series [1], the CHI was determined as 88.1%. Besides, in series [3], the solubility (commonly the dissolved amount per volume that the medium holds) was under 10 µg/mL. The compound further showed an IC50 in series [2] of 130 nM.

On to `Nc1cc(F)ccc1Nc1ccc2c(c1)OCc1ccccc1C2=O`, for which the IC50 in series [2] was found to be 40 nM.

In series [1], `O=C1c2ccc(Nc3ccc(F)cc3F)cc2CCc2ncccc21` returned a CHI of 81.2%. The compound further returned a solubility in series [3] of 486 µg/mL (≈ 1440 µM). For the same compound, half-maximal inhibition in series [2] (IC50) required 240 nM.

`Nc1ccccc1Nc1ccc2c(c1)CCc1cccnc1C2=O` gave a CHI in series [1] of 65.8%. Moreover, in series [2], the IC50 stood at 440 nM.

The compound `Nc1ccccc1Nc1ccc2c(c1)CCc1ncccc1C2=O` returned a CHI in series [1] of 73.9%. In series [3], the solubility was 1200 µg/mL (≈ 3800 µM). For the same compound, the IC50 in series [2] stood at 310 nM.

`Nc1cc(F)ccc1Nc1ccc2c(c1)CCc1ccccc1C2=O` returned a CHI in series [1] of 82.8%. In addition, inhibition in series [2] was half-maximal at 130 nM (IC50).

For `O=c1c2ccc(Nc3ccc(F)cc3F)cc2ccc2ncccc12`, in series [1], the CHI amounted to 82.9%. Moreover, the IC50 in series [2] was 330 nM.

For the compound `Nc1cc(F)ccc1Nc1ccc2c(c1)OCc1ncccc1C2=O`, the CHI in series [1] was determined as 70.9%. Moreover, in series [2], the IC50 came to 2730 nM.

Consider `Nc1cc(F)ccc1Nc1ccc2c(c1)CCc1ncccc1C2=O`, for which the CHI in series [1] came out at 72.9%. The same compound came in with an IC50 in series [2] of 1190 nM.

As to `Nc1ccccc1Nc1ccc2c(c1)CCc1ccccc1C2=O`, in series [1], the CHI was 82.6%. Besides, the solubility in series [3] was under 10 µg/mL.
